The full list was thinned out, with hits kept by preference.
S1P3 antag – S1P3 receptor antagonists, primary screen, cell-based; Sphingosine 1-phosphate receptor 3 (Homo sapiens), Q99500; CHO S1P3 NFAT-BLA reporter, FRET fluorescence, antagonist mode; inhibition, % at 4.98 µM; 170,000 compounds, 0.27% hits; AID 485, 2006;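 active = inhibition above the plate cutoff, the mean inhibition of test wells on that plate plus 3 SD, cut at about 28% in these data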;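 also: cells challenged with S1P at its EC80 of 0.8 µM; blue over green emission ratio from cleaved BLA substrate after 4 h stimulation; 0% = S1P-stimulated wells and 100% = unstimulated DMSO-only wells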
Target sequence (Q99500 whole entry, looked up): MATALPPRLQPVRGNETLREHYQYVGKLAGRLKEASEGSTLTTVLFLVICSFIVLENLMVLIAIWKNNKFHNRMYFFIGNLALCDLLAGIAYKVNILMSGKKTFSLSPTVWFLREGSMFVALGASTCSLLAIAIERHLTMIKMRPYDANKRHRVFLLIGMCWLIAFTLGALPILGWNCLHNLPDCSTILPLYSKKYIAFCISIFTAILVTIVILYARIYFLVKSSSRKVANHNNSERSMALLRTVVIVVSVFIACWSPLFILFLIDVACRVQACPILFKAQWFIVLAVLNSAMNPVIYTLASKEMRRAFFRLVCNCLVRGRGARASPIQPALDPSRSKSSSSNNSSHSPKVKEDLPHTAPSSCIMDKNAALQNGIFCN
S1P4 agonist – S1P4 receptor agonists, primary screen, cell-based; AID 1509, 2009; activation, % at 4.98 µM; S1P4-expressing cell line, agonist reporter assay; 220,000 compounds, 0.35% hits; Sphingosine 1-phosphate receptor 4 (Homo sapiens), O95977; in the data active = activation above about 11%;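 also: 0% = DMSO vehicle and 100% = reference agonist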
Mdm2 ligase inh – MDM2-luciferase reporter signal enhancers, primary screen, MDM2 E3 ligase inhibitor project, cell-based, luminescence, 1536-well; signal enhancement, % at 5 µM; cell-based MDM2 ubiquitination luciferase reporter, 2 h; 0 = plate control, 100 = twice control, blank-subtracted; 210,000 compounds, 0.11% hits;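 active = signal enhancement of 30% or more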;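 also: luminescence tracks abundance of the self-degrading MDM2-luciferase fusion protein; higher signal means inhibition of MDM2 E3 ligase activity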
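Assay system: mammalian cells stably expressing self-ubiquitinating, self-degrading MDM2 E3–luciferase fusion. Quantity: 2000 cells in each well. Medium: DMEM culture medium. Compound dosing: single-point 5 µM. Timing: cell settling 4 h, compound treatment 2 h, both 37 °C. Technique: luciferase luminescence. Read-out basis: percent signal gain over controls, blank-subtracted. Benchmarks: plate controls and plate blanks.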
S1P4 antag – S1P4 receptor antagonists, primary screen, cell-based; Sphingosine 1-phosphate receptor 4 (Homo sapiens), O95977; S1P4-expressing cells, antagonist mode, reporter read-out; inhibition, % at 4.98 µM; 220,000 compounds, 0.26% hits; in the data active = inhibition above about 29%;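 also: 0% = wells stimulated with agonist and 100% = vehicle wells without agonist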
Lmaj promast – Leishmania major promastigote growth inhibition, primary screen; inhibition, % at 10 µM; AID 1063, 2008; 200,000 compounds, 9% hits; Leishmania major promastigotes, resazurin fluorescence viability; in the data active = inhibition above about 50%;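 also: promastigotes grown with compound for 44 hours at 28 °C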
* hit, by the source's call; . = no result given.

SMILES	S1P3 antag	S1P4 agonist	Mdm2 ligase inh	S1P4 antag	Lmaj promast
CC1CCN(C(=O)c2cc(F)c(F)cc2Cl)CC1	.	0	-1	-13	-1
CN1[C@@H]2CC[C@H]1CC(OC(=O)C(CO)c1ccccc1)C2 (stereo partly specified)	4	2	.	-10	-6
CC(C)(C)C1=CC=C(C(C)(C)C)C(=O)C1=O	-8	0	-1	3	.
Cc1nnsc1C(=O)N/N=C/c1ccccc1	2	1	0	-8	42
Cc1ccccc1NC(=O)N1CCN(S(=O)(=O)c2ccccc2)CC1	5	1	-10	-14	6
O=C(c1ccc(Cl)c(S(=O)(=O)N2CCc3ccccc3C2)c1)N1CCN(c2ccccc2)CC1	-11	1	-6	0	21
Cc1ccc2cc(CN(Cc3ccccc3)Cc3nnnn3C3CCCC3)c(=O)[nH]c2c1	17	1	-4	-2	69*
COc1cccc(N2CCN(CC(=O)c3c[nH]c4ccc(OC)cc34)CC2C)c1 (stereo unspecified)	9	-1	-5	-12	73*
O=C(NCCc1ccccc1)c1ccc2nc(-c3ccco3)c(-c3ccco3)nc2c1	.	2	-25	-3	72*
CCN1C(=O)/C(=C\N(C)C)c2ccccc21	.	-1	-10	-2	-3
CN1C(=O)c2cccc(NC(=O)CCc3ccccc3)c2C1=O	92*	-3	-12	-23	-3
COCCNC(=O)/C(C#N)=C/c1cccc(/C=C(\C#N)C(=O)NCCOC)c1	-22	0	70*	-30	99*
CC1CCN(Cc2c(O)ccc3c(=O)c(-c4nc5ccccc5s4)c(N)oc23)CC1	21	0	-18	-15	60*
Cc1cc(C)c2c3c(sc2n1)C(c1cccc(F)c1)C(C#N)=C(N)O3 (stereo unspecified)	.	0	-12	18	89*
CN(C)S(=O)(=O)c1cccc(NC(=O)c2ccc3nccnc3c2)c1	-10	1	-15	-2	.
COC(=O)C1=C(C(=O)OC)[C@@H]2N(C)c3ccc(OC)cc3[C@@]23C[C@@H](C(=O)OC)N=C3N1	.	.	36*	.	.
Fc1cccc(/C=N/Nc2ccc3ccccc3n2)c1	-16	-3	-67	-5	52*
Cc1ccc2nc(NC(=O)C(NS(=O)(=O)c3cccc4nsnc34)C(C)C)sc2c1 (stereo unspecified)	.	-1	-14	-11	96*
CCCCNCCCOc1ccc(C)cc1Br	-14	2	-1	-6	90*
Cc1cccc(Cn2nc(C)cc2NC(=O)CCCn2ccc([N+](=O)[O-])n2)c1	-23	0	-2	-36	-2
O=C(CN1C(=O)S/C(=C\C=C\c2ccccc2)C1=O)Nc1ccccc1C(=O)O	1	-1	-20	-3	.
Cn1c2c(c(=O)n(C)c1=O)C(c1ccccc1OC(F)F)C1=C(CCCC1=O)N2 (stereo unspecified)	43	-1	-21	8	1
Cc1cccc(OCC(=O)N/N=C/c2cc([N+](=O)[O-])ccc2N2CCOCC2)c1	-1	1	6	-6	87*
CCOC(=O)c1oc2ccc(S(=O)(=O)n3nc(-c4cc(OC)c(OC)c(OC)c4)cc3N)cc2c1C	6	2	-9	-16	64*
C=CCNC(=S)NNC(=O)C(CCCC)CC(O)COCC(C)C (stereo unspecified)	-13	0	-9	-3	.
SMILES	S1P3 antag	S1P4 agonist	Mdm2 ligase inh	S1P4 antag	Lmaj promast
CCCCCCCCCCCCS(=O)(=O)CCC(=O)O	3	2	-2	14	.
Brc1ccccc1OCCCN1CCOCC1	28	0	-3	-29	72*
COCCSc1ccccc1C(=O)N1CCCC1	-8	1	-2	-12	11
c1coc(CN2CNc3nc4ccccc4n3C2)c1	-13	-2	-4	-3	.
CC(C)C[C@@H]1NC(=O)[C@H](C(C)C)NC(=O)c2cc([N+](=O)[O-])cc(I)c2OCC[C@@H](C(N)=O)NC1=O	-20	1	.	12	-8
N#C/C(=C\c1c(N2CCCCC2)nc2ccccn2c1=O)C(=O)NCc1ccco1	6	0	-2	-3	83*
